According to PMC3481142 (Cell Death & Disease, 2012):
Square brackets hold non-standard residues; d marks the D form. Peptide text beside a SMILES is read from it.

Tests used:
Saos-2 cells = assay: cytochrome c release, immunolocalization; assay type: cell-based; conditions: 10 µM, 24 h
[1] = solubility in culture medium; assay type: physicochemical
SKBr3 cells = assay: MTT and trypan blue cell viability assays; assay type: cell-based, human
[2] = patients with advance solid tumors; cited from earlier work
MDA-MB-231 cell line = assay: cell viability IC50 determination; assay type: cell-based; conditions: Homo sapiens, MDA-MB-231, read-out: IC50 (MDA-MB-231)
[3] = tested on: Bcl-2 family proteins, IAPs and caspases in MDA-MB-468 cells; assay: western blots of apoptosis-related proteins and caspases; assay type: cell-based, human; conditions: 72 h
Procedure, shortened: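 MDA-MB-468 cells were treated for 72 h with TAT-NBI1, erlotinib or both at the indicated μM concentrations. Whole-cell extracts were made in 25 mM Tris-HCl pH 7.4, 1 mM EDTA, 1 mM EGTA and 1% SDS with protease and phosphatase inhibitors, and protein was quantified by BCA. Lysates were run on SDS-PAGE, transferred to nitrocellulose and immunoblotted.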

[4] = tested on: caspase-3/7 activity in MDA-MB-468 cells; assay: caspase activation assay in cellular extracts; assay type: cell-based, human
Procedure, shortened: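 MDA-MB-468 cells were cultured in L-15 with 10% FBS at 37 °C without CO2 and seeded at 125 000 cells/ml. They received TAT-NBI1/erlotinib co-treatment at the indicated μM concentrations, with or without necrostatin-1, for 48 h. Caspase-3/7 activity was then measured in cellular extracts.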

[5] = tested on: caspase-3/7 activity in MDA-MB-231 cells; assay: caspase activation assay in cellular extracts; assay type: cell-based
Procedure, shortened: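 MDA-MB-231 cells were grown in Leibovitz's L-15 with 10% FBS at 37 °C without CO2. Cells were co-treated with TAT-NBI1/erlotinib at the indicated μM concentrations, with or without necrostatin-1 (100 μM). Etoposide (25 μM) ± necrostatin-1 served as reference. Caspase-3/7 activation was measured in cellular extracts.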

[6] = tested on: Cyt c release in MDA-MB-468 cells; assay: Cyt c release from mitochondria; assay type: cell-based, human; conditions: 48 h; doxorubicin 5 μM
Procedure, shortened: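 MDA-MB-468 cells were grown as a monolayer in Leibovitz's L-15 with 10% FBS at 37 °C without CO2, then seeded at 125 000 cells/ml. They were exposed to the test compounds for 48 h at the indicated concentrations. Cytochrome c release was quantified with a flow-cytometric cytochrome c release kit per the manufacturer's protocol, and cells were analysed on a flow cytometer.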

For `CC[C@@H](C)[C@@H](NC(=O)[C@@H](Cc1c[nH]c2ccccc12)NC(=O)[C@@H](CCCNC(=N)N)NC(=O)[C@H](CCC(N)=O)NC(=O)[C@@H]1CCCN1C(=O)[C@H](CCCNC(=N)N)NC(=O)[C@H](CCCNC(=N)N)NC(=O)[C@H](CCCNC(=N)N)NC(=O)[C@H](CCC(N)=O)NC(=O)[C@H](CCCNC(=N)N)NC(=O)[C@H](CCCNC(=N)N)NC(=O)[C@H](CCCCN)NC(=O)[C@H](CCCCN)NC(=O)[C@H](CCCNC(=N)N)NC(=O)CN)C(=O)N[C@H](CCSC)C(=O)N[C@H](Cc1ccc(O)cc1)C(=O)N[C@H](Cc1ccccc1)C(N)=O` [TAT-NBI1] (H-GRKKRRQRRRPQ[dR][dW][dI][dM][dY][dF]-NH2; N-terminus and C-terminus assumed), the “mechanism of cell death followed by cytochrome c release to the cytosol” value (Saos-2 cells) was “induced cell death by intrinsic, mitochondrial-mediated, apoptosis”.
In the case of `C#Cc1cccc(Nc2ncnc3cc(OCCOC)c(OCCOC)cc23)c1` [erlotinib], the solubility [1] is listed as no more than 20 µM, the “change of lethal dose of erlotinib in the presence of TAT-NBI1” value (SKBr3 cells) is listed as “twofold lower” and the “plasma concentration at the steady state” value [2] is listed as roughly 5 µM. For the same molecule, the IC50 (MDA-MB-231 cell line) was greater than 20 µM and the Bim expression [3] was “upregulated”.
In the case of `CN1C(=O)C(Cc2c[nH]c3ccccc23)NC1=S` (stereo not drawn) [nec-1, necrostatin-1], the “effect on TAT-NBI1/erlotinib-induced caspase activation” value [4] is reported as “inhibited” and the “effect on TAT-NBI1/erlotinib-induced caspase activation” value [5] is reported as “inhibited”.
In the case of `COc1cccc2c1C(=O)c1c(O)c3c(c(O)c1C2=O)C[C@@](O)(C(=O)CO)C[C@@H]3O[C@H]1C[C@H](N)[C@H](O)[C@H](C)O1` [doxorubicin], the “Cyt c release to the cytoplasm” value [6] is reported as “Cyt c release to the cytoplasm”.
